# Reference: ChEMBL document CHEMBL5331136, “Design, Synthesis, and Biological Evaluation of Novel Spiro Imidazobenzodiazepines to Identify Improved Inhaled Bronchodilators” (J Med Chem, 2023)
# The source made the active and inactive calls. The rule behind the calls is not given here.
# Tests used:
# [1] = Aqueous solubility of the compound at […] under shaking condition for 24 hrs by UV absorbance based analysis; assay type: physicochemical; conditions: for solubility: buffer, 24 h; for solubility at 24 h: aqueous
# [2] = biological target: GABA-A receptor; anion channel (Rattus norvegicus) (UniProt O09028+P15431+P18506+P18508+P19969+P20236+P23574+P23576+P28471+P28473+P30191+P62813+P63079+P63138+Q91ZM7+Q9ES14); experiment: Displacement of [3H]flunitrazepam from GABAA receptor in rat brain extract at 10 uM relative to control; assay type: tissue-based
# HEK293 = experiment: Cytotoxicity against HEK293 cells assessed as lethal dose measured after 18 hrs by CellTiter-Glo assay; assay type: functional; conditions: Homo sapiens, read-out: LD50 (the source's name)
# In short: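 HEK293T cells grown in DMEM/high glucose with NEAA, HEPES, pen/strep, 10% heat-inactivated FBS. Plated 15,000 cells/well, then 4 h at 37 °C, 5% CO2. Compound added as 1:3 serial dilutions, top final concentration 300 µM. After 18 h, read luminescence by CellTiter-Glo. DMSO negative control, aminoketone positive control. Three independent experiments in quadruplicate, variable-slope nonlinear regression.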
# [3] = Metabolic stability in human liver S9 fraction assessed as parent compound remaining at 10 uM measured after 120 mins in presence of UDP-glucuronic acid by LC-MS/MS analysis; assay type: ADME, subcellular; conditions: read-out: Stability
# In short: (§1)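 Liver S9 (human or mouse), protein 0.5 mg/mL, compound 10 µM (from 1 mM DMSO stock), phosphate buffer pH 7.4, […], alamethicin 0.0225 mg/mL final. Preincubated 5 min at 37 °C, then S9 added. Aliquots at 0 and 120 min quenched in cold methanol with 5 µM 4,5-diphenylimidazole internal standard. Parent remaining from LC-MS/MS peak-area ratio. Two independent assays in triplicate (n = 6).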
# [4] = Metabolic stability in human liver S9 fraction assessed as parent compound remaining at 10 uM measured after 120 mins in presence of NADPH by LC-MS/MS analysis; assay type: ADME, subcellular; conditions: for remaining at 2 h, 10 µM: liver S9 fraction, read-out: Stability
# [5] = Inhibition of sensorimotor coordination in Swiss Webster mouse at 40 mg/kg, po measured after 10 to 30 mins by rotarod analysis; assay type: toxicity, organism-based; conditions: in vivo, time 10-30 min
# In short: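 Female Swiss Webster mice, 10 weeks old, trained on rotarod at 15 rpm for 3 min. Single oral gavage, 100 µL, in 2.5% PEG400/97.5% 2% HPMC. Tested 3 min at 10, 30 and 60 min after dosing; fall time recorded at second fall. n = 12, two-way repeated-measures ANOVA with Bonferroni posttest.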
# [6] = Metabolic stability in mouse liver S9 fraction assessed as parent compound remaining at 10 uM measured after 120 mins in presence of NADPH by LC-MS/MS analysis; assay type: ADME, subcellular; conditions: read-out: Stability
# Mus musculus = experiment: Induction of bronchodilation in A/J mouse assessed as reduction in sRaw values at 7.2 mg/kg administered as nebulized compound; assay type: functional, organism-based
# In short: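 Female A/J mice, no allergen sensitization, trained 5 days in a double-chamber plethysmograph while conscious. Compound nebulized in PBS at 7.2 mg/kg, then five nebulized methacholine challenges (in water). Each nebulization under 1 min, 3 min recording, 1 min pause. sRaw calculated per interval. n = 12, two-way repeated-measures ANOVA against vehicle.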
# [7] = Metabolic stability in mouse liver S9 fraction assessed as parent compound remaining at 10 uM measured after 120 mins in presence of UDP-glucuronic acid by LC-MS/MS analysis; assay type: ADME, subcellular; conditions: read-out: Stability; in short: as §1
# Trachea = experiment: Induction of smooth muscle relaxation in Hartley guinea pig trachea ring assessed as reduction in substance P induced smooth muscle constriction at 25 uM measured after 30 mins; assay type: functional, tissue-based; conditions: Cavia porcellus
# [8] = biological target: GABA-A receptor; anion channel; experiment: Displacement of [3H]flunitrazepam from GABAA receptor in rat brain extract; assay type: tissue-based
Compound,solubility [1] [µM],Activity [2] [%],CC50 (HEK293) [µM],"remaining at 2 h, 10 µM [3] [%]","remaining at 2 h, 10 µM [4] [%]",Activity [5],"remaining at 2 h, 10 µM [6] [%]",Activity (Mus musculus),"remaining at 2 h, 10 µM [7] [%]",Activity (Trachea),solubility at 24 h [1] [µM],IC50 [8] [µM],"Stability ([4]; s9, 2 h, 10 µM) [%]"
CC1(C)N=C(c2ccccc2F)c2cc(Br)ccc2NC1=O,319,70,> 150,,,,,,,,,,
CC1(C)N=C(c2ccccc2F)c2cc(Br)ccc2-n2cnc(C(=O)O)c21,4400,74,> 300,111,106,Non-Toxic,106,inactive,107,,,,
O=C1Nc2ccc(Br)cc2C(c2ccccc2F)=NC12CC2,321,97,> 150,,,,,,,,,,
CCOC(=O)c1ncn2c1C1(CCCCC1)N=C(c1ccccc1F)c1cc(Br)ccc1-2,141,74,96,,,,,,,,,,
O=C(O)c1ncn2c1C1(CCCCC1)N=C(c1ccccc1F)c1cc(Br)ccc1-2,46900,24,> 300,106,107,Non-Toxic,111,inactive,78,Active,,,
O=C(O)c1ncn2c1C1(CC1)N=C(c1ccccc1F)c1cc(Cl)ccc1-2,36200,18,> 300,103,103,Non-Toxic,101,,98,,,,
CCC1N=C(c2ccccc2F)c2cc(Br)ccc2NC1=O (racemic),,95,> 150,,,,,,,,397,134,
C#Cc1ccc2c(c1)C(c1ccccc1F)=NC1(CC1)C1C(C(=O)OCC)N=CN21 (centres undefined),53,56,> 150,,,,,,,,,,
C#Cc1ccc2c(c1)C(c1ccccc1F)=NC1(CC1)c1c(C(=O)O)ncn1-2,40300,55,> 300,93,106,Non-Toxic,108,Active,113,Active,,,
CCOC(=O)c1ncn2c1C1(CCC1)N=C(c1ccccc1F)c1cc(Br)ccc1-2,186,83,> 120,,,,,,,,,,
CCOC(=O)c1ncn2c1C(C)(C)N=C(c1ccccc1F)c1cc(Br)ccc1-2,103,78,> 150,,,,,,,,,,
O=C1Nc2ccc(Br)cc2C(c2ccccc2F)=NC12CCCC2,98,13,> 120,,,,,,,,,,
O=C1Nc2ccc(Cl)cc2C(c2ccccc2F)=NC12CC2,39,90,> 150,,,,,,,,,,
CCOC(=O)c1ncn2c1C1(CC1)N=C(c1ccccc1F)c1cc(Cl)ccc1-2,54,34,> 150,,,,,,,,,,
O=C(O)c1ncn2c1C1(CC1)N=C(c1ccccc1F)c1ccccc1-2,15100,74,> 300,96,106,Non-Toxic,108,Active,99,Active,,,
CCOC(=O)c1ncn2c1C1(CC1)N=C(c1ccccc1F)c1cc(Br)ccc1-2,141,94,> 120,,,,,,,,,,
CCC1N=C(c2ccccc2F)c2cc(Br)ccc2-n2cnc(C(=O)O)c21 (racemic),,102,> 300,111,119,Non-Toxic,108,Active,114,,77600,145,
O=C(O)c1ncn2c1C1(CCCC1)N=C(c1ccccc1F)c1cc(Br)ccc1-2,46700,2,> 300,96,114,Non-Toxic,117,inactive,92,,,,
O=C1Nc2ccc(Br)cc2C(c2ccccc2F)=NC12CCCCC2,94,33,87,,,,,,,,,,
CCOC(=O)c1ncn2c1C1(CC1)N=C(c1ccccc1F)c1cc(C3CC3)ccc1-2,96,22,> 120,,,,,,,,,,
O=C1Nc2ccc(Br)cc2C(c2ccccc2F)=NC12CCC2,109,71,> 150,,,,,,,,,,
O=C(O)c1ncn2c1C1(CCC1)N=C(c1ccccc1F)c1cc(Br)ccc1-2,58700,59,> 300,113,,Non-Toxic,90,inactive,91,,,1830,122
CCOC(=O)c1ncn2c1C1(CCCC1)N=C(c1ccccc1F)c1cc(Br)ccc1-2,144,19,106,,,,,,,,,,
CCOC(=O)c1ncn2c1C(CC)N=C(c1ccccc1F)c1cc(Br)ccc1-2 (racemic),,61,> 300,,,,,,,,417,175,
O=C(O)c1ncn2c1C1(CC1)N=C(c1ccccc1F)c1cc(C3CC3)ccc1-2,12800,58,> 300,96,107,Non-Toxic,102,,95,,,,
